Experimental findings from ChEMBL document CHEMBL4364297, “Probing the Ligand-Binding Pocket of BTN3A1” (J Med Chem, 2019) are described below.

Data set [1] has as its target T1, Butyrophilin subfamily 3 member A1 (Homo sapiens, UniProt O00481). The data set is described as follows: Activation of BTN3A1 in human PBMC-derived Vgamma9/Vdelta2 T cells assessed as induction of IL2-stimulated cell proliferation by measuring increase in CD3+ cells up to 100 uM preincubated for 3 days followed by 11 days incubation post compound washout and subsequent IL2 stimulation for every 3 days measured after 14 days by flow cytometry. The format is cell-based.
Target sequence in this assay (O00481 30-513 limits assumed): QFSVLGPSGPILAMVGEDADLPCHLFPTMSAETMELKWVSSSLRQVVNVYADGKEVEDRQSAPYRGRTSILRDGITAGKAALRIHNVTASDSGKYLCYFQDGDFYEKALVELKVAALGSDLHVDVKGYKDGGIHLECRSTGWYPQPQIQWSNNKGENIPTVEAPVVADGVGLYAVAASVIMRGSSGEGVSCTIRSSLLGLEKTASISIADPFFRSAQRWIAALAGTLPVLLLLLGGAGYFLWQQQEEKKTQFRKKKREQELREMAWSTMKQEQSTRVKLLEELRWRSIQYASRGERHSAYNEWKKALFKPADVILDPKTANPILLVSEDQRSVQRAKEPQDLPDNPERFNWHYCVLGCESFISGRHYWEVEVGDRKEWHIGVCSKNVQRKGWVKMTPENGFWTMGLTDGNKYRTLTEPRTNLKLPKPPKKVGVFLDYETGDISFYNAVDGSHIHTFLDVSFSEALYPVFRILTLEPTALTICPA

Data set [2] addresses T1, Butyrophilin subfamily 3 member A1. Description: Activation of BTN3A1 in human PBMC-derived Vgamma9/Vdelta2 T cells assessed as induction of IL2-stimulated cell proliferation by measuring increase in CD3+ cells preincubated for 3 days followed by 11 days incubation post compound washout and subsequent IL2 stimulation for every 3 days measured after 14 days by flow cytometry. The format is cell-based.
Target sequence in this assay (O00481 whole entry): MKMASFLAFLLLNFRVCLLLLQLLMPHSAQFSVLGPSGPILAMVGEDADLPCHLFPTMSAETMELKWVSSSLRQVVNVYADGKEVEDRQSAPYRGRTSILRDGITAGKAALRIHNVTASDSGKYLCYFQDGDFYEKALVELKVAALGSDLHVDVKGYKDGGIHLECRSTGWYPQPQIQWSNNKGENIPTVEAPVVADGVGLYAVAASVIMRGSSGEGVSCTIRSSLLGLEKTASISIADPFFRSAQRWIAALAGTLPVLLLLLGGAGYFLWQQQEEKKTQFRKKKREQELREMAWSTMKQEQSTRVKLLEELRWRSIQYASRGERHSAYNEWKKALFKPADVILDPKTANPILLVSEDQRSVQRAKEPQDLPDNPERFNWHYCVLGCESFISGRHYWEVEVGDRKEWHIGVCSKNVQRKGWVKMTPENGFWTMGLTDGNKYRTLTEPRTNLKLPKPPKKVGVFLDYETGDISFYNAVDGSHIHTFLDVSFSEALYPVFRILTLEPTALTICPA

Data set [3] concerns the target Butyrophilin subfamily 3 member A1 (Homo sapiens, UniProt O00481, W421A). The data set is described as follows: Displacement of GDP-BODIPY from C-terminal 6His-tagged BTN3A1 W421A mutant (unknown origin) expressed in Escherichia coli BL21 (DE) measured after 60 mins by fluorescence polarization assay.
Data set [4] concerns the target Butyrophilin subfamily 3 member A1 (Homo sapiens, UniProt O00481, R448A). The data set is described as follows: Displacement of GDP-BODIPY from C-terminal 6His-tagged BTN3A1 R448A mutant (unknown origin) expressed in Escherichia coli BL21 (DE) measured after 60 mins by fluorescence polarization assay.
In data set [5] the target is T1, Butyrophilin subfamily 3 member A1. The data set is described as follows: Displacement of GDP-BODIPY from C-terminal 6His-tagged BTN3A1 full […] domain (unknown origin) expressed in Escherichia coli BL21 (DE) measured after 60 mins by fluorescence polarization assay.
Target sequence in this assay (O00481 whole entry): as above
Data set [6] concerns the target Butyrophilin subfamily 3 member A1 (Homo sapiens, UniProt O00481, M424A). Description: Displacement of GDP-BODIPY from C-terminal 6His-tagged BTN3A1 M424A mutant (unknown origin) expressed in Escherichia coli BL21 (DE) measured after 60 mins by fluorescence polarization assay. In outline:
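GDP-BODIPY probe (750 nM final) was incubated with 10 μM mutant BTN3A1 full intracellular domain in 100 mM NaCl, 50 mM Tris, 5 mM β-mercaptoethanol, pH 7.5. Test ligand was added at varying concentrations, and plates were kept 60 min in the dark. FP was read at 485/535 nm in triplicate, with at least 3 independent experiments. Probe in buffer served as the negative control and probe with protein as the positive control. IC50 was obtained by 4-parameter nonlinear regression.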

The target in data set [7] is T1, Butyrophilin subfamily 3 member A1. The data set is described as follows: Activation of BTN3A1 in human PBMC-derived Vgamma9/Vdelta2 T cells assessed as induction of IL2-stimulated IFNgamma production measured after 48 hrs by ELISA.
Target sequence in this assay (O00481 whole entry): as above
Data set [8] addresses Butyrophilin subfamily 3 member A1 (Homo sapiens, UniProt O00481, R499A). The data set is described as follows: Displacement of GDP-BODIPY from C-terminal 6His-tagged BTN3A1 R499A mutant (unknown origin) expressed in Escherichia coli BL21 (DE) measured after 60 mins by fluorescence polarization assay.
Data set [9] deals with Butyrophilin subfamily 3 member A1 (Homo sapiens, UniProt O00481, R442A). Description: Displacement of GDP-BODIPY from C-terminal 6His-tagged BTN3A1 R442A mutant (unknown origin) expressed in Escherichia coli BL21 (DE) measured after 60 mins by fluorescence polarization assay.
For data set [10], the target named is T1, Butyrophilin subfamily 3 member A1. The data set is described as follows: Activation of BTN3A1 in human PBMC-derived Vgamma9/Vdelta2 T cells assessed as induction of IL2-stimulated cell proliferation by measuring increase in CD3+ cells at 10 uM preincubated for 3 days followed by 11 days incubation post compound washout and subsequent IL2 stimulation for every 3 days measured after 14 days by flow cytometry relative to control. The format is cell-based.
Target sequence in this assay (O00481 30-513 limits assumed): as the sequence (O00481 30-513 limits assumed) above

A short description of data set [11]: Drug uptake in T cell media assessed as parent compound remaining at 10 uM measured after 48 hrs by UPLC-MS analysis. In short, it runs like this: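 This was the cell-free control. Compound at 10 μM final was held in T cell media without PBMCs, and loss of the parent compound was followed over time. Supernatant was analysed by UPLC-MS on a C18 column (25% to 80% acetonitrile gradient over 8 min). The molecular-ion integral is expressed relative to t = 0.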

Data set [12] can be described thus: Drug uptake in human PBMC assessed as parent compound remaining at 10 uM measured after 24 hrs by UPLC-MS analysis. The format is ADME, cell-based. Particulars: PBMC (peripheral blood mononuclear cells), read-out: Drug uptake. In outline:
(§1)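 Compound at 10 μM final was added to human PBMCs (1,000,000 cells/mL) suspended in T cell media and incubated. The supernatant was collected and stored at –20 °C, then analysed by UPLC-MS on a C18 column (25% to 80% acetonitrile over 8 min). The integrated molecular-ion signal is reported relative to t = 0.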

A short description of data set [13]: Drug uptake in human PBMC assessed as parent compound remaining at 10 uM measured after 6 hrs by UPLC-MS analysis. The format is ADME, cell-based. As to conditions: PBMC (peripheral blood mononuclear cells), read-out: Drug uptake. In outline:
as §1

Data set [14] has as its target T1, Butyrophilin subfamily 3 member A1. The data set is described as follows: Displacement of GDP-BODIPY from C-terminal 6His-tagged BTN3A1 B30.2 domain (unknown origin) expressed in Escherichia coli BL21 (DE) measured after 60 mins by fluorescence polarization assay.
Target sequence in this assay (O00481 whole entry): as the sequence (O00481 whole entry) above
Data set [15] has the same target. The data set is described as follows: Activation of BTN3A1 in human PBMC-derived Vgamma9/Vdelta2 T cells assessed as induction of IL2-stimulated cell proliferation by measuring increase in CD3+ cells at 0.1 uM preincubated for 3 days followed by 11 days incubation post compound washout and subsequent IL2 stimulation for every 3 days measured after 14 days by flow cytometry relative to control. The format is cell-based.
Target sequence in this assay (O00481 30-513 limits assumed): as the sequence (O00481 30-513 limits assumed) above

SMILES strings stand for the structures. Activity calls are given as the source filed them. The calls are words filed in the database; no cut-off is given here.

Chain of Butyrophilin subfamily 3 member A1 (Homo sapiens, UniProt O00481, M424A) (O00481 30-513 M424A limits assumed): as the sequence (O00481 30-513 limits assumed) above, with M395A counted along it
Chain of Butyrophilin subfamily 3 member A1 (Homo sapiens, UniProt O00481, R499A) (O00481 30-513 R499A limits assumed): as the sequence (O00481 30-513 limits assumed) above, with R470A counted along it
Chain of Butyrophilin subfamily 3 member A1 (Homo sapiens, UniProt O00481, W421A) (O00481 30-513 W421A limits assumed): as the sequence (O00481 30-513 limits assumed) above, with W392A counted along it
Chain of Butyrophilin subfamily 3 member A1 (Homo sapiens, UniProt O00481, R442A) (O00481 30-513 R442A limits assumed): as the sequence (O00481 30-513 limits assumed) above, with R413A counted along it
Chain of Butyrophilin subfamily 3 member A1 (Homo sapiens, UniProt O00481, R448A) (O00481 30-513 R448A limits assumed): as the sequence (O00481 30-513 limits assumed) above, with R419A counted along it

For `COP(=O)(CCCC/C=C(\C)CO)OC`, the result in data set [1] was inactive.
Still for that read-out and setting: under `CC(C)=CCCCCP(=O)(OCOC(=O)C(C)(C)C)OCOC(=O)C(C)(C)C` stands “inactive”.
In the case of `C/C(=C\CCCCP(=O)([O-])[O-])CO.[Na+].[Na+]`, the 50% effective concentration (EC50) result in data set [2] and in data set [7] was “Not Active” in each case. The IC50 was determined as 3.24 mM in data set [3]; 4.62 mM in [4]; 1.07 mM in data set [5]; 5.35 mM in data set [6]; 3.72 mM in [8]; 3.43 mM in [9]. Besides, the outcome in data set [1] was inactive.
`C/C(=C\CCCCP(=O)(OCOC(=O)C(C)(C)C)OCOC(=O)C(C)(C)C)CO`: the EC50 result in data set [2] and in data set [7] was “Not Active” in each case. In data set [1], the outcome was inactive. In addition, the Activity in data set [10] stood at 28.1%. Moreover, the Drug uptake in data set [11] worked out at 44%. In addition, the remaining at 24 h, 10 µM in data set [12] is under 1%. In addition, the remaining at 6 h, 10 µM in data set [13] is 44%.
As to `O=P([O-])([O-])OP(=O)([O-])[O-].[Na+].[Na+].[Na+].[Na+]` [SODIUM PYROPHOSPHATE], in data set [7], the EC50 entry is “Not Active”.
Turning to `C/C(=C\CCP(=O)(O)O)CO`, the half-inhibitory concentration (IC50) in data set [3] was found to be 3.19 mM; in [14], 2.56 mM; in data set [4], 3.93 mM; in [5], 3.85 mM; in [6], 3.39 mM; in [8], 3.83 mM. The molecule also showed an IC50 in data set [9] of 3.22 mM. The EC50 in data set [7] (read-out: EC50) stood at 3400 nM.
Turning to `C/C(=C\CCP(=O)(CP(=O)(OCOC(=O)C(C)(C)C)OCOC(=O)C(C)(C)C)OCOC(=O)C(C)(C)C)CO` (centres undefined), the EC50 in data set [7] (read-out: EC50) is over 1000 nM.
For `C/C(=C\CCP(=O)(O)OP(=O)(O)O)CO`, the half-inhibitory concentration (IC50) in data set [14] and in [5] was 0.00787 mM throughout. In addition, the EC50 in [7] (read-out: EC50) was 2 nM.
For `C/C(=C\COP(=O)(O)OP(=O)(O)O)CO`, the Activity in [15] was found to be 64%.
Consider `C/C(=C\CCP(=O)(OCOC(=O)C(C)(C)C)OCOC(=O)C(C)(C)C)CO`, for which the outcome in [15] was Active. Further, the Drug uptake in [11] came to 63%. In addition, the EC50 in [7] (read-out: EC50) turned out to be 15 nM. For the same molecule, the remaining at 24 h, 10 µM in [12] is under 1%. Moreover, in data set [13], the remaining at 6 h, 10 µM was 58%.
In data set [14], `C/C(=C\CCP(=O)(O)CP(=O)(O)O)CO` gave an IC50 of 0.103 mM. Besides, the EC50 in data set [7] (read-out: EC50) is over 100000 nM.
